Laboratory results from ChEMBL document CHEMBL1142316, “Synthesis and biological evaluation of bengacarboline derivatives” (Bioorg Med Chem Lett, 2008).
Activity calls are given as the source filed them. No cut-off for these calls is given here.

What was measured:
[1] = Inhibition of topoisomerase by kinetoplast DNA decatenation assay at 100 uM
[2] = test system: A549; assay: Cytotoxicity against human A549 cells after 72 hrs; format: functional, cell-based; conditions: A549, 72 h
Summary of the method: (§1)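 Cells (ATCC) were exposed in log-phase growth for 72 h to compound across 10 µM to 10 nM in RPMI with 10% FCS, 4 mM glutamine, penicillin/streptomycin and fungizone, at 37 °C under 5% CO2. Viability was read as ATP from viable cells by luminescence kit. IC50 is the dose cutting ATP release by 50%.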

[3] = test system: MCF7; assay: Cytotoxicity against human MCF7 cells after 72 hrs; format: functional, cell-based; conditions: MCF7, 72 h; summary of the method: as §1
[4] = test system: A549; assay: Cell cycle arrest in human A549 cells by accumulation at S phase after 48 hrs by flow cytometry; format: functional, cell-based
Summary of the method: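 A549 cells were seeded at 1.3 × 10^4 cells/cm², then drug-treated. They were stained with propidium iodide and read by flow cytometry on the […] channel. G1, S and G2/M fractions were obtained by deconvolution.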

[5] = test system: BXPC-3; assay: Cytotoxicity against human BxPC3 cells after 72 hrs; format: functional, cell-based; conditions: BXPC-3, 72 h; summary of the method: as §1
[6] = test system: LoVo; assay: Cytotoxicity against human LoVo cells after 72 hrs; format: functional, cell-based; summary of the method: as §1
[7] = molecular target: DNA topoisomerase 2-alpha (Homo sapiens, UniProt P11388); assay: Inhibition of topoisomerase 2 mediated DNA relaxation
[8] = Cytotoxicity against human Namalwa cells after 72 hrs; format: functional, cell-based; conditions: NAMALVA; summary of the method: as §1
[9] = test system: SK-OV-3; assay: Cytotoxicity against human SKOV3 cells after 72 hrs; format: functional, cell-based; conditions: SK-OV-3, 72 h; summary of the method: as §1
[10] = test system: CEM/C2; assay: Cytotoxicity against human topoisomerase 1 mutant CEM/C2 cells; format: functional, cell-based; summary of the method: as §1
[11] = Cytotoxicity against human HL60/MX2 cells; format: functional, cell-based
[12] = Displacement of Hoechst 33258 from DNA
[13] = test system: P388; assay: Antitumor activity in mouse P388 cells xenografted mouse at 10 mg/kg, ip for 4 days; format: functional, organism-based; design: dose 10 mg/kg
Summary of the method: (§2)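 Compounds were given ip at 10 or 20 mg/kg per injection, once daily for 4 days. Antitumor activity and toxicity were both recorded.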

[14] = Displacement of ethidium bromide from DNA
[15] = test system: Mus musculus; assay: Toxicity in P388 cells xenografted mouse at 10 to 20 mg/kg, ip for 4 days; format: organism-based; design: dose 10-20 mg/kg, route intraperitoneal; conditions: in vivo, 96 h; summary of the method: as §2
[16] = molecular target: T1, DNA topoisomerase 1 (Homo sapiens, UniProt P11387); assay: Inhibition of topoisomerase 1-mediated DNA relaxation
T1 sequence (P11387 whole entry): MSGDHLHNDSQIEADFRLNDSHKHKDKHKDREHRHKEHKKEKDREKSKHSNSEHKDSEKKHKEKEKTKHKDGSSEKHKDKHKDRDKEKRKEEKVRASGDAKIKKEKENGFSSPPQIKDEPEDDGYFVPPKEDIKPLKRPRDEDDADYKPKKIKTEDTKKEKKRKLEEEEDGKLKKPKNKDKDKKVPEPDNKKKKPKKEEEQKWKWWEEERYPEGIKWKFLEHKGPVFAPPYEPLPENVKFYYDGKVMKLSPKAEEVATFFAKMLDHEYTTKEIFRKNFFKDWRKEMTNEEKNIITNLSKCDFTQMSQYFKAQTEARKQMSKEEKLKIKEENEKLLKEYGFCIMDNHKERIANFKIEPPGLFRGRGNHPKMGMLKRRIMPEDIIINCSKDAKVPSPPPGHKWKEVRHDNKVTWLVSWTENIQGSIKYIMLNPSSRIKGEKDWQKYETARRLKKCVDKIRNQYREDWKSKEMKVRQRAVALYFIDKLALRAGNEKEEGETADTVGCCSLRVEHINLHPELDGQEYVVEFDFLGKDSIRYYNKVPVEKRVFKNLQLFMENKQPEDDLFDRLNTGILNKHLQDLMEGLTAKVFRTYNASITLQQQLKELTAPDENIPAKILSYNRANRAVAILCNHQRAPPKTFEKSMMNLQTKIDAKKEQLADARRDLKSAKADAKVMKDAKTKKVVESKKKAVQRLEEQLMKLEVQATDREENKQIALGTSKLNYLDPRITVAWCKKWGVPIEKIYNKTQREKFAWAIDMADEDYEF
Summary of the method: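 Supercoiled plasmid DNA (200 ng) was incubated 20 min at 37 °C with the minimum purified topoisomerase I needed for full relaxation, with or without drug at 1, 3.2, 10 or 100 µM. The reaction was stopped with SDS–proteinase K, and products were resolved by agarose gel electrophoresis.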

[17] = test system: V79; assay: Effect on DNA damage in Chinese hamster V79 cells at 10 uM after 1 hr by comet assay relative to control; format: functional, cell-based; conditions: Cricetulus griseus
Summary of the method: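 Cells were treated for 1 h at 10 µM. Controls carried 1% DMSO, matching the drug samples. Strand breaks were scored by comet assay, with representative photomicrographs (10×) of each full slide.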

[18] = test system: HL-60; assay: Cytotoxicity against human HL60 cells; format: functional, cell-based
[19] = test system: P388; assay: Antitumor activity in mouse P388 leukemia model at 20 mg/kg, ip for 4 days; format: functional, organism-based; design: dose 20 mg/kg; summary of the method: as §2
[20] = Inhibition of topoisomerase by kinetoplast DNA decatenation assay
[21] = test system: CCRF-CEM; assay: Cytotoxicity against human CEM cells; format: functional, cell-based; summary of the method: as §1

DNA topoisomerase 2-alpha, sequence (P11388 whole entry): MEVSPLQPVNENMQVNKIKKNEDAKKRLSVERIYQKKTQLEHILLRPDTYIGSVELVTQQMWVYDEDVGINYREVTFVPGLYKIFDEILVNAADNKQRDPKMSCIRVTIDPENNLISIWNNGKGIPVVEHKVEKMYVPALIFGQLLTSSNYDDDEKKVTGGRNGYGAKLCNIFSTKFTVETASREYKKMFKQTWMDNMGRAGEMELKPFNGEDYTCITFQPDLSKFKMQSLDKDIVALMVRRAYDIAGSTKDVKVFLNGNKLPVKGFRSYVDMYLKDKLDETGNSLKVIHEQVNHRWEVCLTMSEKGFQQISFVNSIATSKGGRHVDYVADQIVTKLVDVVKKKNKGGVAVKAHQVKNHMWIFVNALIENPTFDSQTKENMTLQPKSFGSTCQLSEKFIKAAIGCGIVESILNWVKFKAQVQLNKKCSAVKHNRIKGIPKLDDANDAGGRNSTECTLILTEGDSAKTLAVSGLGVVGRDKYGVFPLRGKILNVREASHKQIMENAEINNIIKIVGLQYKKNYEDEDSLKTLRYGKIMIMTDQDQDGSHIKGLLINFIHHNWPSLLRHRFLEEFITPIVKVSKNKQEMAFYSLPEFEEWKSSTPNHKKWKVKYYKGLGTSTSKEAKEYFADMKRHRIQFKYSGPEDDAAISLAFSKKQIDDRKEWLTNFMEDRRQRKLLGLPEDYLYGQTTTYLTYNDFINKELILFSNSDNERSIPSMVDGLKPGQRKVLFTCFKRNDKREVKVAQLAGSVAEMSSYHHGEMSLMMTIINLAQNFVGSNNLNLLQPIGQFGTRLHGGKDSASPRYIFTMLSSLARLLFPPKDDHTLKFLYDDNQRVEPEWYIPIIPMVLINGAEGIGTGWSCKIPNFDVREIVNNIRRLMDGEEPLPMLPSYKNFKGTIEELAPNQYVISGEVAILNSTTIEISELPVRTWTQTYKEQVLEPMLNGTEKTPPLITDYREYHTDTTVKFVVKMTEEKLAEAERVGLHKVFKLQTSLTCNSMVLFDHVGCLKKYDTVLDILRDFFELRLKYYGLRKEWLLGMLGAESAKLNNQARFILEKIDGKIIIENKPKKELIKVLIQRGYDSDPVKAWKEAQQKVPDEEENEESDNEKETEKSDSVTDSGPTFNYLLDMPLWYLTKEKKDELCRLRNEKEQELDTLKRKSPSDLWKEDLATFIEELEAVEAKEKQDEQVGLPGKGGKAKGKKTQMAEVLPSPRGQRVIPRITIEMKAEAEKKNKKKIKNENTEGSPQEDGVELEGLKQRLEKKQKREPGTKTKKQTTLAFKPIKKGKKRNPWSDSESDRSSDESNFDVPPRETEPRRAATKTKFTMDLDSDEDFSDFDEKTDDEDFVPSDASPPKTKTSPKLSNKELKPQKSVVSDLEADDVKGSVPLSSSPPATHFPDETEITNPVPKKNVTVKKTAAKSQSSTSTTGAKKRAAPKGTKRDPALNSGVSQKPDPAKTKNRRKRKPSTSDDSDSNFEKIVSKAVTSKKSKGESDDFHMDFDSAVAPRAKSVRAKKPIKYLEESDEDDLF

Row | IC50 [7] [µM] | Activity [12] | Activity [14] | IC50 [16] [µM] | IC50 [20] [µM] | SMILES | IC50 [2] [µM] | IC50 [3] [µM] | Activity [4] | IC50 [5] [µM] | IC50 [6] [µM] | IC50 [8] [µM] | IC50 [9] [µM] | Activity [13] | Activity [15] | Activity [17] | Activity [19] | also measured
1 | > 100 |  |  |  |  | NCCc1c(C2(c3c[nH]c4ccccc34)NCCc3c2[nH]c2ccccc32)[nH]c2ccccc12 (stereo not given) [BENGACARBOLINE] | 7.1 | 8.6 | Active | 10 | 9.9 | > 10 | > 10 |  |  |  |  | Activity [1]: inactive
2 | 13 | inactive | inactive | 8 | 20 | NCCc1c(C(c2[nH]c3cc(Br)ccc3c2CCNC(=O)C(F)(F)F)c2c[nH]c3ccccc23)[nH]c2cc(Br)ccc12 (stereo not given) | 4.6 | 4.2 | Dose-dependent effect | 5.1 | 5 | 5.4 | 6.5 | Non-toxic | Non-toxic | Active | Non-toxic | IC50 [10]: 5.6 µM; IC50 [11]: 10 µM; IC50 [18]: 8.8 µM; IC50 [21]: 5.5 µM
3 | 19 | inactive | inactive | 9 | 20 | NCCc1c(C(c2[nH]c3cc(Br)ccc3c2CCNC(=O)C(F)(F)F)c2cn(S(=O)(=O)c3ccccc3)c3ccccc23)[nH]c2cc(Br)ccc12 (stereo not given) | 5 | 4.9 | Dose-dependent effect | 3.6 | 4.5 | 3.5 | 6.5 | Non-toxic | Non-toxic | Active | Non-toxic | 
